What was measured:
K562 = assay: Antiproliferative activity against human K562 cells assessed as growth inhibition after 72 hrs by MTT assay; format: functional, cell-based; conditions: K562, 72 h
Method in brief: (§1)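 MTT proliferation assay on human K562 leukaemia, MCF-7 breast adenocarcinoma, Bel-7402 hepatocellular carcinoma and MGC-803 gastric cancer cells. Drug exposure 72 h. IC50 is the concentration inhibiting 50% of cell growth. Means ± SD, n = 3.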

MCF7 = assay: Antiproliferative activity against human MCF7 cells assessed as growth inhibition after 72 hrs by MTT assay; format: functional, cell-based; conditions: MCF7, 72 h; method in brief: as §1
[1] = Antiproliferative activity against human Bel7402 cells assessed as growth inhibition after 72 hrs by MTT assay; format: functional, cell-based; conditions: Bel-7402, 72 h; method in brief: as §1
MGC-803 = assay: Antiproliferative activity against human MGC803 cells assessed as growth inhibition after 72 hrs by MTT assay; format: functional, cell-based; conditions: MGC-803, 72 h; method in brief: as §1
SW-620 = assay: Anticancer activity against human SW620 cells by MTT assay; format: functional, cell-based
Method in brief: (§2)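 MTT cytotoxicity run on paired parental and transporter-overexpressing lines: SW620 vs ABCB1-overexpressing SW620/AD300, and NCI-H460 vs ABCG2-overexpressing NCI-H460/MX20. IC50 is the concentration inhibiting 50% of cell growth. Concentrations tested up to 100 μM.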

[2] = Anticancer activity against ABCB1-overexpressing human SW620/AD300 cells by MTT assay; format: functional, cell-based; conditions: SW-620; method in brief: as §2
NCI-H460 = assay: Anticancer activity against human NCI-H460 cells by MTT assay; format: functional, cell-based; method in brief: as §2
[3] = Anticancer activity against ABCG2-overexpressing human NCI-H460/MX20 cells by MTT assay; format: functional, cell-based; method in brief: as §2
[4] = Anticancer activity against human Bel7402 cells assessed as growth inhibition by MTT assay; format: functional, cell-based; conditions: Bel-7402
Method in brief: (§3)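 Toxicity compared on human normal liver L-02 cells and human liver cancer Bel-7402 cells run side by side. Survival curves by MTT after 72 h treatment. IC50 is the concentration inhibiting 50% of cell growth.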

[5] = Cytotoxicity against human L02 cells by MTT assay; format: cell-based; method in brief: as §3
Bel-7402 [6] = assay: Selectivity index, ratio of IC50 for human L02 cells to ratio of IC50 for human Bel-7402 cells; format: functional
Method in brief: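 Selectivity index is IC50 on normal L-02 liver cells divided by IC50 on Bel-7402 tumour cells. Both IC50 values come from MTT survival curves after 72 h exposure.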

[7] = Cell cycle arrest in human Bel7402 cells assessed as cells at G1 phase at 0.125 uM after 48 hrs by propidium iodide staining-based flow cytometric analysis (reference value: 39.66%); format: functional; conditions: Bel-7402
[8] = Cell cycle arrest in human Bel7402 cells assessed as cells at S phase at 0.125 uM after 48 hrs by propidium iodide staining-based flow cytometric analysis (reference value: 40.82%); format: functional; conditions: Bel-7402
[9] = Cell cycle arrest in human Bel7402 cells assessed as cells at G2 phase at 0.125 uM after 48 hrs by propidium iodide staining-based flow cytometric analysis (reference value: 19.52%); format: functional; conditions: Bel-7402
[10] = Cell cycle arrest in human Bel7402 cells assessed as cells at G1 phase at 0.25 uM after 48 hrs by propidium iodide staining-based flow cytometric analysis (reference value: 39.66%); format: functional; conditions: Bel-7402
[11] = Cell cycle arrest in human Bel7402 cells assessed as cells at S phase at 0.25 uM after 48 hrs by propidium iodide staining-based flow cytometric analysis (reference value: 40.82%); format: functional; conditions: Bel-7402
[12] = Cell cycle arrest in human Bel7402 cells assessed as cells at G2 phase at 0.25 uM after 48 hrs by propidium iodide staining-based flow cytometric analysis (reference value: 19.52%); format: functional; conditions: Bel-7402
[13] = Cell cycle arrest in human Bel7402 cells assessed as cells at G1 phase at 0.5 uM after 48 hrs by propidium iodide staining-based flow cytometric analysis (reference value: 39.66%); format: functional; conditions: Bel-7402
[14] = Cell cycle arrest in human Bel7402 cells assessed as cells at S phase at 0.5 uM after 48 hrs by propidium iodide staining-based flow cytometric analysis (reference value: 40.82%); format: functional; conditions: Bel-7402
[15] = Cell cycle arrest in human Bel7402 cells assessed as cells at G2 phase at 0.5 uM after 48 hrs by propidium iodide staining-based flow cytometric analysis (reference value: 19.52%); format: functional; conditions: Bel-7402
Bel-7402 [16] = assay: Induction of apoptosis in human Bel7402 cells after 48 hrs by Annexin V/propidium iodide staining-based flow cytometric analysis; format: functional, cell-based
Bel-7402 [17] = assay: Induction of apoptosis in human Bel7402 cells assessed as necrotic cells after 48 hrs at 0.125 uM by Annexin V/propidium iodide staining-based flow cytometric analysis (reference value: 1.99%); format: functional
Bel-7402 [18] = assay: Induction of apoptosis in human Bel7402 cells assessed as late apoptotic cells after 48 hrs at 0.125 uM by Annexin V/propidium iodide staining-based flow cytometric analysis (reference value: 5.21%); format: functional
Bel-7402 [19] = assay: Induction of apoptosis in human Bel7402 cells assessed as early apoptotic cells after 48 hrs at 0.125 uM by Annexin V/propidium iodide staining-based flow cytometric analysis (reference value: 0.64%); format: functional
Bel-7402 [20] = assay: Induction of apoptosis in human Bel7402 cells assessed as viable cells after 48 hrs at 0.125 uM by Annexin V/propidium iodide staining-based flow cytometric analysis (reference value: 92.80%); format: functional; conditions: Bel-7402, 48 h, read-out: Activity
Bel-7402 [21] = assay: Induction of apoptosis in human Bel7402 cells assessed as necrotic cells after 48 hrs at 0.25 uM by Annexin V/propidium iodide staining-based flow cytometric analysis (reference value: 1.99%); format: functional
Bel-7402 [22] = assay: Induction of apoptosis in human Bel7402 cells assessed as late apoptotic cells after 48 hrs at 0.25 uM by Annexin V/propidium iodide staining-based flow cytometric analysis (reference value: 5.21%); format: functional
Bel-7402 [23] = assay: Induction of apoptosis in human Bel7402 cells assessed as early apoptotic cells after 48 hrs at 0.25 uM by Annexin V/propidium iodide staining-based flow cytometric analysis (reference value: 0.64%); format: functional
Bel-7402 [24] = assay: Induction of apoptosis in human Bel7402 cells assessed as viable cells after 48 hrs at 0.25 uM by Annexin V/propidium iodide staining-based flow cytometric analysis (reference value: 92.80%); format: functional; conditions: Bel-7402, 48 h, read-out: Activity
Bel-7402 [25] = assay: Induction of apoptosis in human Bel7402 cells assessed as necrotic cells after 48 hrs at 0.5 uM by Annexin V/propidium iodide staining-based flow cytometric analysis (reference value: 1.99%); format: functional
Bel-7402 [26] = assay: Induction of apoptosis in human Bel7402 cells assessed as late apoptotic cells after 48 hrs at 0.5 uM by Annexin V/propidium iodide staining-based flow cytometric analysis (reference value: 5.21%); format: functional
Bel-7402 [27] = assay: Induction of apoptosis in human Bel7402 cells assessed as early apoptotic cells after 48 hrs at 0.5 uM by Annexin V/propidium iodide staining-based flow cytometric analysis (reference value: 0.64%); format: functional
Bel-7402 [28] = assay: Induction of apoptosis in human Bel7402 cells assessed as viable cells after 48 hrs at 0.5 uM by Annexin V/propidium iodide staining-based flow cytometric analysis (reference value: 92.80%); format: functional; conditions: Bel-7402, 48 h, read-out: Activity

Compound: C=C1C(=O)[C@]23[C@H](OC(=O)c4ccc(N(CCCl)CCCl)cc4)[C@H]1CC[C@H]2[C@@]12CO[C@@]3(O)[C@@H](O)[C@@H]1C(C)(C)CCC2=O
- IC50 (K562): 1170 nM
- IC50 (MCF7): 670 nM
- IC50 [1]: 900 nM
- IC50 (MGC-803): 1600 nM

Compound: C=C1C(=O)[C@]23[C@H](OC(=O)CCCc4ccc(N(CCCl)CCCl)cc4)[C@H]1CC[C@H]2[C@@]12CO[C@@]3(O)[C@@H](O)[C@@H]1C(C)(C)CC[C@@H]2O
- IC50 (K562): 2280 nM
- IC50 (MCF7): 1320 nM
- IC50 [1]: 1430 nM
- IC50 (MGC-803): 2020 nM
- IC50 (SW-620): 2700 nM
- IC50 [2]: 2280 nM
- IC50 (NCI-H460): 4.81 µM
- IC50 [3]: 7.26 µM
- IC50 [4]: 1430 nM
- IC50 [5]: 9.62 µM
- Ratio IC50 (Bel-7402 [6]): 6.73

Compound: C=C1C(=O)[C@]23[C@H](OC(=O)CCC(=O)N[C@@H](Cc4ccc(N(CCCl)CCCl)cc4)C(=O)OC)[C@H]1CC[C@H]2[C@@]12CO[C@@]3(O)[C@@H](O)[C@@H]1C(C)(C)CCC2=O
- IC50 (K562): 1660 nM
- IC50 (MCF7): 2880 nM
- IC50 [1]: 1410 nM
- IC50 (MGC-803): 3390 nM

Compound: C=C1C(=O)[C@]23[C@H](O)[C@H]1CC[C@H]2[C@@]12CO[C@]3(O)[C@@H](O)[C@@H]1C(C)(C)CC[C@@H]2O [ORIDONIN]
- IC50 (SW-620): 6260 nM
- IC50 [2]: 4670 nM
- IC50 (NCI-H460): 17.1 µM
- IC50 [3]: 21.7 µM
- IC50 [4]: 7480 nM
- IC50 [5]: 17.8 µM
- Ratio IC50 (Bel-7402 [6]): 2.38

Compound: C=C1C(=O)[C@]23[C@H](OC(=O)c4ccc(N(CCCl)CCCl)cc4)[C@H]1CC[C@H]2[C@@]12CO[C@@]3(O)[C@@H](O)[C@@H]1C(C)(C)CC[C@@H]2O
- IC50 (K562): 1120 nM
- IC50 (MCF7): 680 nM
- IC50 [1]: 500 nM
- IC50 (MGC-803): 1090 nM
- IC50 (SW-620): 1960 nM
- IC50 [2]: 1860 nM
- IC50 (NCI-H460): 2.35 µM
- IC50 [3]: 2.91 µM
- IC50 [4]: 500 nM
- IC50 [5]: 4.03 µM
- Ratio IC50 (Bel-7402 [6]): 8.06
- Activity [7]: 45.6%
- Activity [8]: 41.3%
- Activity [9]: 13%
- Activity [10]: 45.2%
- Activity [11]: 44.8%
- Activity [12]: 9.98%
- Activity [13]: 52%
- Activity [14]: 43.6%
- Activity [15]: 4.46%
- Activity (Bel-7402 [16]): Dose-dependent effect
- Activity (Bel-7402 [17]): 2.12%
- Activity (Bel-7402 [18]): 10.77%
- Activity (Bel-7402 [19]): 1.11%
- viability at 0.125 µM (Bel-7402 [20]): 87.1%
- Activity (Bel-7402 [21]): 1.23%
- Activity (Bel-7402 [22]): 19.85%
- Activity (Bel-7402 [23]): 3.14%
- viability at 0.25 µM (Bel-7402 [24]): 75.8%
- Activity (Bel-7402 [25]): 1.29%
- Activity (Bel-7402 [26]): 37.51%
- Activity (Bel-7402 [27]): 10.53%
- viability at 0.5 µM (Bel-7402 [28]): 50.7%

Compound: C=C1C(=O)[C@]23[C@H](OC(=O)CCCc4ccc(N(CCCl)CCCl)cc4)[C@H]1CC[C@H]2[C@@]12CO[C@@]3(O)[C@@H](O)[C@@H]1C(C)(C)CCC2=O
- IC50 (K562): 2370 nM
- IC50 (MCF7): 2250 nM
- IC50 [1]: 2530 nM
- IC50 (MGC-803): 3950 nM

Compound: C=C1C(=O)[C@]23[C@H](OC(=O)CCCc4ccc(N(CCCl)CCCl)cc4)[C@H]1CC[C@H]2[C@@]12CO[C@@]3(O)[C@@H](O)[C@@H]1C(C)(C)CC[C@@H]2OC(C)=O
- IC50 (K562): 1100 nM
- IC50 (MCF7): 790 nM
- IC50 [1]: 1370 nM
- IC50 (MGC-803): 2250 nM
